Results on five molecules are retold here after ChEMBL document CHEMBL1155641, “Cytotoxic cembrenolides and steroids from the formosan soft coral Sarcophyton crassocaule” (2000).

Molecules are shown by their SMILES. In brackets after ≈: the same amount, converted by molar mass.

Common to all, as to format: functional
Common to all, as to conditions: read-out: ED50 (the source's name)

The subject of one test is A549. Nature of the test: Cytotoxicity against human A549 cells. The essentials: (§1)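 Human A549 lung adenocarcinoma and HT-29 colon adenocarcinoma cell lines from the American Type Culture Collection. Cytotoxicity assay run per a previously described procedure.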
A further test deals with P388. Nature of the test: Cytotoxicity against mouse P388 cells. The essentials:
(§2)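 Human KB epidermoid carcinoma and mouse P-388 lymphocytic leukemia cells came from an academic laboratory (University of Illinois at Chicago). Cytotoxicity assay run per a previously described procedure.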

Another test has as its system HT-29. Nature of the test: Cytotoxicity against human HT29 cells. The essentials: as §1
A further test concerns KB. Nature of the test: Cytotoxicity against human KB cells. A digest of the protocol: as §2

Take `C=C1C(=O)O[C@H]2[C@H]1C[C@@H]1O[C@@]1(C)CC/C=C(\C)CC/C=C(\C)[C@@H]2OC(C)=O`: the EC50 is 4.66 µg/mL (≈ 12.4 µM) in the test with A549, 0.38 µg/mL (≈ 1.01 µM) in the test on P388, 5.67 µg/mL (≈ 15.1 µM) in the test with HT-29 and 7.39 µg/mL (≈ 19.7 µM) with KB.

`CC(C)[C@@H](C)CC[C@@H](C)[C@H]1CC[C@H]2[C@@H]3C[C@@H](O)[C@@]4(O)C[C@@H](O)CC[C@]4(C)[C@H]3CC[C@]12C`: the EC50 in the test with A549 is 6.26 µg/mL (≈ 14.4 µM); in the test with P388 it was 0.14 µg/mL (≈ 0.322 µM); with HT-29, 8.35 µg/mL (≈ 19.2 µM); in the test on KB, 5.38 µg/mL (≈ 12.4 µM).

As for `CC(=O)OC(C)(C)[C@H](C)CC[C@@H](C)[C@H]1CC[C@H]2[C@@H]3C[C@@H](O)[C@@]4(O)C[C@@H](O)CC[C@]4(C)[C@H]3CC[C@]12C`, the EC50 in the test on A549 was found to be 22.4 µg/mL (≈ 45.5 µM); in the test on P388, 3.96 µg/mL (≈ 8.04 µM); with HT-29 it was 4.32 µg/mL (≈ 8.77 µM); with KB it was 26.8 µg/mL (≈ 54.5 µM).

For the molecule `C=C1C(=O)O[C@H]2/C=C(\C)CC[C@H](OC(C)=O)[C@@]3(C)CC[C@H](OO3)/C(C)=C\C[C@@H]12` [DENTICULATOLIDE], the EC50 with A549 came out at 6.46 µg/mL (≈ 16.5 µM); in the test with P388, 0.15 µg/mL (≈ 0.384 µM); in the test on HT-29, 5.78 µg/mL (≈ 14.8 µM); with KB it was 6.29 µg/mL (≈ 16.1 µM).

`C=C1C(=O)O[C@@H]2C/C(C)=C/CC/C(C)=C/CC[C@]3(C)O[C@H]3C[C@@H]12` [SARCOCRASSOLIDE]: the EC50 in the test on A549 is 8.31 µg/mL (≈ 26.3 µM); in the test on P388 it was 0.16 µg/mL (≈ 0.506 µM); with HT-29, 7.55 µg/mL (≈ 23.9 µM); in the test on KB it was 9.15 µg/mL (≈ 28.9 µM).
